viability, differential viability (reversal) and inhibition data for 18 compounds are collected here from PubChem BioAssay.

One may read the viability as a read-out of living cells in per cent, often relative to untreated cells. In general, inhibition refers to the drop in the measured response relative to a control, in per cent.

Calls of active or inactive are those of the source.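 The calls were made as follows, unless noted: active = viability at or below 30% in both replicate assays; inconclusive = viability at or below 30% in just one of the two assays; inactive = the rest.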

The nature of test [1]: reduced viability of SK-BR-3 breast cancer cells – cell-based, 24 h, human, pilot screen (AID 572;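 active = viability at or below 10% of carrier control in both of two separate runs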;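 also: compound exposure lasted between 18 and 24 h rather than exactly 24 h; 100% = carrier-treated control wells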). Conditions: SK-BR-3 viability, CellTiter-Glo luminescence, at 10 µM, stronger effect = lower value.
The nature of test [2]: HUVEC growth inhibition – cell-based, human, primary screen (AID 575).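 Also: 100% = median of untreated cell wells with 0.1% DMSO on each plate.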 Conditions: HUVEC proliferation, CellTiter-Glo luminescence, 72 h; at 10 µM; stronger effect = lower value. In outline: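 Material: primary human umbilical vein endothelial cells / Schedule: 72 h exposure, 37 °C, 5% CO2, 30 min RT equilibration / Signal: ATP-based CellTiter-Glo luminescent read / Read-out basis: percent of median DMSO-control luminescence / Control set: 32 DMSO-only cell-control wells (high), 32 MePR drug-control wells (low) per plate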
Background: In ATP-based viability assays light output follows the ATP content of the culture.

Test [3] in a line: H69AR cell proliferation blockers – human, duplicate replicates, primary screen (AID 580;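 active = viability at or under a set limit in both replicates, limit being median viability minus 3 SD, cut at about 48% in these data, passing the limit was not always enough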;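 also: 100% = mean luminescence of untreated wells and 0% = no signal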). Conditions: H69AR lung tumor cells viability, ATP luminescence, 72 h; at 10 µM; stronger effect = lower value.
The nature of test [4]: MRP1 drug-resistance reversers in H69AR cells – cell-based, doxorubicin co-treatment, pilot screen (AID 601;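 active = viability loss from added drug above about 55%, and viability with drug at most 40%, in both replicates, limit read from the data, passing the limit was not always enough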). Conditions: CellTiter-Glo, 72 h, at 10 µM; for differential viability (reversal): stronger effect = higher value.
A short description of test [5]: yeast transport mutant growth inhibition pilot in 384-well plates, post-Golgi transport modulator project (AID 636; in the data active = inhibition above about 31%). Particulars: absorbance 615 nm, about 18 h, stronger effect = higher value.
The nature of test [6]: growth suppression of yeast trafficking mutant, preliminary HTS, modulators of trafficking downstream of Golgi apparatus project, 1536-format plate, OD 615 nm (AID 637; in the data active = inhibition above about 30%). Conditions: yeast transport mutant growth, absorbance 615 nm, 18 h; stronger effect = higher value.
[7] abbreviates: H69AR cells + 2 uM doxorubicin, measured here: viability with 2 uM doxorubicin, stronger effect = lower value.
[8] abbreviates: H69AR cells, compound alone cytotoxicity.

As to `O=C(CSc1nnc(-c2ccco2)n1-c1ccccc1)N1CCN(C(=O)c2ccco2)CC1`, the viability in test [1] was 137% (inactive); in test [2] it was 80.3% (inactive); in test [3], 84.4% (inactive); in test [4] (setting [7]), 85.9%; in test [4] (setting [8]), 84.4%. The differential viability (reversal) in test [4] (H69AR cells + 2 uM doxorubicin) is -1.54% (inactive). The inhibition is -1.17% (inactive) in test [5] and -0.82% (inactive) in test [6].
With `CCSc1nc(O)c(C2OC(=O)c3c2ccc(OC)c3OC)c(=O)n1-c1ccccc1` (centres undefined), the viability is 129% (inactive) in test [1]; 94.5% (inactive) in test [2]; 96.5% (inactive) in test [3]; 85.1% in test [4] (setting [7]); 96.5% in test [4] (setting [8]). In test [4] (H69AR cells + 2 uM doxorubicin), the differential viability (reversal) was 11.4% (inactive). In addition, the inhibition in test [5] was -9.45% (inactive); in test [6], 4.35% (inactive).
On to `C#CCN(C)Cc1ccccc1`, for which the viability in test [1] was 96% (inactive); in test [2], 94.3% (inactive); in test [3], 93.8% (inactive); in test [4] (setting [7]) it was 100%; in test [4] (setting [8]), 93.8%. Moreover, in test [4] (H69AR cells + 2 uM doxorubicin), the differential viability (reversal) was -6.42% (inactive). Also, the inhibition was 0.26% (inactive) in test [5] and -1.17% (inactive) in test [6].
For `Nc1cccc(C(=O)O)c1`, the viability in test [1] is 129% (inactive); in test [2], 98.2% (inactive); in test [3] it was 94.8% (inactive); in test [4] (setting [7]), 87.7%; in test [4] (setting [8]), 94.8%. For the same compound, the differential viability (reversal) in test [4] (H69AR cells + 2 uM doxorubicin) was 7.12% (inactive). Also, the inhibition is 1.82% (inactive) in test [5] and 0.33% (inactive) in test [6].
Regarding `CCOC(=O)C1=C[C@]2(CC)CCCN3CCc4c(n1c1ccccc41)[C@@H]32`, the viability in test [1] was 70% (inactive); in test [2], 49.9% (inactive); in test [3], 80.1% (inactive); in test [4] (setting [7]), 63.7%; in test [4] (setting [8]), 80.1%. Besides, the differential viability (reversal) in test [4] (H69AR cells + 2 uM doxorubicin) is 16.4% (inactive). Further, the inhibition is -0.26% (inactive) in test [5] and -1.67% (inactive) in test [6].
In the case of `O=C(CN1C(=O)c2ccccc2C1=O)Nc1ccc(S(=O)(=O)NCC2CCCO2)cc1` (centres undefined), the viability in test [1] was 89% (inactive); in test [2], 107% (inactive); in test [3], 96.4% (inactive); in test [4] (setting [7]) it was 110%; in test [4] (setting [8]), 96.4%. For the same compound, the differential viability (reversal) in test [4] (H69AR cells + 2 uM doxorubicin) was -14.1% (inactive). Further, the values for the inhibition in test [5] and in test [6] were -7.4% (inactive) and -4.91% (inactive), respectively.
`Cc1cc(-c2ccccc2)nnc1NCCN1CCOCC1`: the viability in test [1] was 98% (inactive); in test [2], 85.7% (inactive); in test [3], 89.7% (inactive); in test [4] (setting [7]), 92.1%; in test [4] (setting [8]) it was 89.7%. Moreover, the differential viability (reversal) in test [4] (H69AR cells + 2 uM doxorubicin) was -2.49% (inactive). For the same compound, the values for the inhibition in test [5] and in test [6] were 1.69% (inactive) and -3.17% (inactive), respectively.
Take `Cc1cccc(CC2CC(=O)N(c3ccccc3)C2=O)c1` (centres undefined): the viability in test [1] was 117% (inactive); in test [2] it was 101% (inactive); in test [3], 102% (inactive); in test [4] (setting [7]), 91.9%; in test [4] (setting [8]), 102%. The differential viability (reversal) in test [4] (H69AR cells + 2 uM doxorubicin) was 10.5% (inactive). The results for the inhibition in test [5] and in test [6] were -3.77% (inactive) and -5.9% (inactive), respectively.
Turning to `O=S(=O)(NCc1ccccn1)c1ccc2c(c1)OCCO2`, the viability in test [1] is 115% (inactive); in test [2], 114% (inactive); in test [3], 109% (inactive); in test [4] (setting [7]) it was 108%; in test [4] (setting [8]) it was 109%. Besides, the differential viability (reversal) in test [4] (H69AR cells + 2 uM doxorubicin) was 0.755% (inactive). Also, the inhibition is -0.81% (inactive) in test [5] and 0.18% (inactive) in test [6].
With `CCOc1ccc(S(=O)(=O)Nc2ccc(Cl)cn2)c(C)c1C`, the viability was 121% (inactive) in test [1]; 91% (inactive) in test [2]; 87.6% (inactive) in test [3]; 90.4% in test [4] (setting [7]); 87.6% in test [4] (setting [8]). Moreover, in test [4] (H69AR cells + 2 uM doxorubicin), the differential viability (reversal) is -2.8% (inactive). Besides, the inhibition in test [5] is -5.06% (inactive); in test [6], 4.43% (inactive).
`COCC(=O)Nc1cc(OC)ccc1OC`: the viability is 83% (inactive) in test [1]; 89% (inactive) in test [2]; 102% (inactive) in test [3]; 96.1% in test [4] (setting [7]); 102% in test [4] (setting [8]). Moreover, the differential viability (reversal) in test [4] (H69AR cells + 2 uM doxorubicin) is 5.8% (inactive). Also, the inhibition is -2.86% (inactive) in test [5] and 0.66% (inactive) in test [6].
Regarding `COc1cc2c3c(c1)/C(=C1/SC(NC(C)=O)=NC1=O)C(=O)N3C(C)(C)C=C2C`, the viability was 91% (inactive) in test [1]; 54.8% (inactive) in test [2]; 72.2% (inactive) in test [3]; 80.2% in test [4] (setting [7]); 72.2% in test [4] (setting [8]). Also, the differential viability (reversal) in test [4] (H69AR cells + 2 uM doxorubicin) is -7.9% (inactive). Further, the inhibition in test [5] is -10% (inactive); in test [6] it was -1.77% (inactive).
As to `COc1cccc(N2CCN(Cc3nc(N)nc(Nc4ccccc4)n3)CC2)c1`, the viability is 119% (inactive) in test [1]; 89.1% (inactive) in test [2]; 75.5% (inactive) in test [3]; 90% in test [4] (setting [7]); 75.5% in test [4] (setting [8]). The differential viability (reversal) in test [4] (H69AR cells + 2 uM doxorubicin) was -14.5% (inactive). For the same compound, the inhibition in test [5] is -3.77% (inactive); in test [6] it was 0.16% (inactive).
For the compound `CC(CCc1ccccc1)NCC(O)c1ccc(O)c(C(N)=O)c1` (centres undefined), the viability in test [1] is 94% (inactive); in test [2], 104% (inactive); in test [3], 93.8% (inactive); in test [4] (setting [7]), 92%; in test [4] (setting [8]), 93.8%. In test [4] (H69AR cells + 2 uM doxorubicin), the differential viability (reversal) was 1.8% (inactive). The inhibition in test [5] is 1.17% (inactive); in test [6] it was -3.17% (inactive).
As to `CCc1noc(C)c1C(=O)NCCc1ccc(OC)c(OC)c1`, the viability in test [1] was 87% (inactive); in test [2], 104% (inactive); in test [3], 104% (inactive); in test [4] (setting [7]) it was 87%; in test [4] (setting [8]) it was 104%. The differential viability (reversal) in test [4] (H69AR cells + 2 uM doxorubicin) was 16.7% (inactive). The inhibition in test [5] was -8.49% (inactive); in test [6], 2.58% (inactive).
On to `CC1CCN(S(=O)(=O)c2ccc(Br)s2)CC1`, for which the viability was 98% (inactive) in test [1]; 91.1% (inactive) in test [2]; 87.5% (inactive) in test [3]; 81.1% in test [4] (setting [7]); 87.5% in test [4] (setting [8]). The differential viability (reversal) in test [4] (H69AR cells + 2 uM doxorubicin) was 6.46% (inactive). The inhibition in test [5] was -2.6% (inactive); in test [6], -1.8% (inactive).
Turning to `CCOc1ccccc1NC(=O)CN(C)S(=O)(=O)c1cccc2nsnc12`, the viability in test [1] is 104% (inactive); in test [2] it was 91.1% (inactive); in test [3] it was 84% (inactive); in test [4] (setting [7]) it was 85.1%; in test [4] (setting [8]) it was 84%. In addition, the differential viability (reversal) in test [4] (H69AR cells + 2 uM doxorubicin) is -1.12% (inactive). In addition, the values for the inhibition in test [5] and in test [6] were -6.76% (inactive) and 0.73% (inactive), respectively.
As for `Cn1c(=O)[nH]c(=O)c2c1nc(N1CCOCC1)n2CC(O)COc1ccc2ccccc2c1` (centres undefined), the viability in test [1] was 70% (inactive); in test [2], 88.7% (inactive); in test [3], 88.3% (inactive); in test [4] (setting [7]) it was 89.9%; in test [4] (setting [8]), 88.3%. Besides, the differential viability (reversal) in test [4] (H69AR cells + 2 uM doxorubicin) was -1.6% (inactive). Besides, the inhibition in test [5] is -6.58% (inactive); in test [6], -1.82% (inactive).
